{"source": "paper PMC11377854", "about": "(Nature methods, 2024)", "key": {"[1]": {"test_system": "5-HT release in mouse dorsal cortex", "experiment": "Mesoscopic imaging of optogenetically evoked cortical 5-HT release", "assay_type": "in vivo, mice", "conditions": "fluoxetine 20 mg/kg i.p., GBR 12909 10 mg/kg i.p.", "how_it_was_run": "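In Sert-Cre mice, 300 nl AAV9-EF1a-DIO-ChrimsonR was injected into the DRN (AP −6.1, ML 0, depth 3 mm, 32° AP angle), with an optical fiber 0.2 mm above the site. Mice recovered ≥7 d and were habituated head-fixed over >3 d.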"}, "[2]": {"test_system": "g5-HT2m", "conditions": "read-out: EC50 values"}, "[3]": {"test_system": "r5-HT1.0", "experiment": "Dose-response of sensor fluorescence change", "assay_type": "cell-based, cultured rat cortical neurons", "conditions": "read-out: EC50 values"}, "[4]": {"test_system": "g5-HT3.0", "experiment": "Dose-response of sensor fluorescence change", "assay_type": "cell-based, cultured rat cortical neurons", "conditions": "read-out: EC50 values"}, "[5]": {"test_system": "r5-HT1.0", "experiment": "Dose-response of sensor fluorescence change", "assay_type": "cell-based, HEK293T cells", "conditions": "n = 3"}, "[6]": {"test_system": "g5-HT3.0", "experiment": "Dose-response of sensor fluorescence change", "assay_type": "cell-based, HEK293T cells", "conditions": "n = 3"}, "[7]": {"test_system": "g5-HT2h", "conditions": "read-out: EC50 values"}, "[8]": {"test_system": "β-arrestin pathway", "experiment": "Tango assay", "assay_type": "cell-based", "conditions": "HTLA cells, 5-HT 0.01 nM to 100 μM"}, "[9]": {"test_system": "GPCR-mediated Gs pathway", "experiment": "Luciferase complementation assay", "assay_type": "cell-based", "conditions": "HEK293T cells, 5-HT 0.01 nM to 1 mM"}, "[10]": {"test_system": "g5-HT3.0", "experiment": "Pharmacological specificity of g5-HT3.0 in HEK293T cells", "assay_type": "cell-based", "conditions": "compounds 10 μM except RS 100 μM"}, "[11]": {"test_system": "r5-HT1.0", "experiment": "Pharmacological specificity of r5-HT1.0 in HEK293T cells", "assay_type": "cell-based", "conditions": "compounds 10 μM except RS 100 μM"}}, "note": "Where two headings read alike, the source gives them in different places."}
{"compound": "Fc1ccc(C(OCCN2CCN(CCCc3ccccc3)CC2)c2ccc(F)cc2)cc1", "note": "[GBR 12909]", "values": [{"measurement": "baseline 5-HT levels (g5-HT3.0 signal)", "setting": "[1]", "value": "no effect"}]}
{"compound": "NCCc1c[nH]c2ccc(O)cc12", "note": "[5-HT, serotonin (5-hydroxytryptamine)]", "values": [{"measurement": "EC50", "setting": "[2]", "value": 2400, "unit": "nM"}, {"measurement": "EC50", "setting": "[3]", "value": 600, "unit": "nM"}, {"measurement": "EC50", "setting": "[4]", "value": 80, "unit": "nM"}, {"measurement": "EC50", "setting": "[5]", "value": "~790", "unit": "nM"}, {"measurement": "EC50", "setting": "[6]", "value": "~150", "unit": "nM"}, {"measurement": "EC50", "setting": "[7]", "value": 70, "unit": "nM"}]}
{"compound": "wild-type 5-HTR4: wild-type 5-HTR4 receptor", "values": [{"measurement": "downstream coupling, β-arrestin pathway", "setting": "[8]", "value": "high basal activity and robust, dose-dependent coupling"}, {"measurement": "downstream coupling, Gs pathway", "setting": "[9]", "value": "high basal activity and robust, dose-dependent coupling"}]}
{"compound": "CNCCC(Oc1ccc(C(F)(F)F)cc1)c1ccccc1", "note": "(stereo not drawn) [fluoxetine]", "values": [{"measurement": "baseline 5-HT levels (g5-HT3.0 signal)", "setting": "[1]", "value": "gradual increase"}]}
{"compound": "COc1cc(N)c(Cl)cc1C(=O)OCCCN1CCCCC1", "note": "[RS 23597-190]", "values": [{"measurement": "block of 5-HT induced response of g5-HT3.0", "setting": "[10]", "value": "blocked"}, {"measurement": "block of 5-HT induced response of r5-HT1.0", "setting": "[11]", "value": "blocked"}]}
